From PubChem
This is one part of a sample in which hits are shown more often than they occur.
L major viab – reduces viability of Leishmania major promastigotes; 9% of 200,000 active; inhibition, % at 10 µM; resazurin fluorescence viability; in the data active = inhibition above about 50%;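 note: promastigotes grown with compound for 44 hours at 28 °C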
T cruzi inh – T. cruzi replication inhibition; T. cruzi beta-gal in NIH3T3, luminescence, 90 h; inhibition, % (concentration not given with the values); 1.4% of 300,000 active;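 active = mean inhibition across valid replicates above about 55%, limit read from the data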;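 note: signal also drops with host cell toxicity which is not excluded here; 0% = plate median of DMSO wells and 100% = zero luminescence signal; higher percent means less beta-gal luminescence so fewer parasites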
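System: Mouse NIH/3T3 fibroblasts infected with β-gal-expressing T. cruzi Tulahuen C4 | Quantity: NIH/3T3 cells, 5,000 per well | Reagent: 5000 reporter trypomastigotes per well | Dosing: Compound pinned at 50 nL/well, DMSO | Schedule: 3 h host attachment, then at least 90 h co-culture | Detection: GalScreen luminescence, 60 min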
PolyA inh – inhibitors of polyadenylation in S. cerevisiae. S. cerevisiae SKY197-pL101 polyadenylation reporter, beta-gal luminescence; efflux-impaired pdr1/pdr3 knockout yeast; score 100 = 6 SD above DMSO. activity score, % at 12 µM. 0.02% of 300,000 active;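 active = lowest replicate activity score at least 50, where 100 means six control SD above control mean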;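 note: yeast exposed to compound for 9 h at 30 °C; higher score means more reporter readthrough which indicates perturbed polyadenylation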
NALP3 yeast inh – NALP3 inhibition in yeast | Yeast reconstituted NLRP3/ASC/caspase-1, beta-gal luminescence, 24 h | inhibition, % at 10 µM | 0.39% of 330,000 active | AID 2825;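 active = inhibition of 50% or more; inactive = inhibition below 50%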;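 note: plate controls were induced DMSO wells for no effect and uninduced yeast grown without galactose for full effect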
NALP1 yeast inh – NALP1 inhibition. S. cerevisiae NALP1/ASC/caspase-1 growth, X-gal OD620, 72 h. inhibition, % at 10 µM. 0.61% of 280,000 active. AID 2071; in the data active = inhibition mostly above about 24%, no sharp cut-off; inactive = mostly below about 32%
Calb FLC – affects C. albicans growth with fluconazole; growth inhibition, % (concentration not given with the values); C. albicans CaCi-2 + fluconazole, Alamar Blue growth, 48 h; 0.57% of 300,000 active; AID 1979;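 active = growth inhibition above about 58% in most replicates, limit read from the data, passing the limit was not always enough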;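 note: all wells also contain fluconazole at 8 µg/ml as a sub-toxic cotreatment; 0% = median of DMSO wells and 100% = median of geldanamycin control wells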
The depositor's hits bear a star.

Screening S=C(Nc1ccccc1)Nc1ccc(OCc2ccccc2)cc1 returned L major viab 0, T cruzi inh 8, PolyA inh -4, NALP3 yeast inh 11, NALP1 yeast inh -13 and Calb FLC 7.
For Cc1cccc(C(=O)Oc2ccccc2/C=N/Nc2ccc([N+](=O)[O-])cc2)c1 the results were L major viab 98* and NALP1 yeast inh 15.
Screening O=C1C2C3C=CC(C3)C2C(=O)N1CCN1CCN(Cc2ccc([N+](=O)[O-])cc2)CC1 (configuration not stated) returned L major viab 72*, T cruzi inh 5, PolyA inh 6, NALP3 yeast inh 14, NALP1 yeast inh 18 and Calb FLC -6.
For CCN(CC)S(=O)(=O)c1ccc2oc(C(=O)NC3CCCc4ccccc43)c(C)c2c1 (configuration not stated) the results were L major viab 43, T cruzi inh 81*, PolyA inh 14, NALP3 yeast inh 1, NALP1 yeast inh 48 and Calb FLC 23.
For COc1ccc(N2CCN(C(=O)CCNC(=O)Cn3ccc4ccccc4c3=O)CC2)cc1 the results were L major viab -2, T cruzi inh -5, PolyA inh -2, NALP3 yeast inh -13, NALP1 yeast inh 14 and Calb FLC inconclusive.
Cc1ccc2nc(NC(=O)c3cccc(-c4cc5ccccc5oc4=O)c3)sc2c1 was read as L major viab -2, T cruzi inh 64*, PolyA inh 22, NALP3 yeast inh 28, NALP1 yeast inh 8 and Calb FLC 1.
For O=C(N[C@H](Cc1cc(=O)[nH]c2ccccc12)C(=O)O)c1ccc(Cl)cc1 the results were T cruzi inh -2, PolyA inh -2, NALP3 yeast inh 9, NALP1 yeast inh 12 and Calb FLC 1.
`O=C(Nc1ccc(Cc2ccc(NC(=O)C3CC3)c(O)c2)cc1O)C1CC1` gave L major viab 52*, T cruzi inh 4, PolyA inh -12, NALP3 yeast inh 6, NALP1 yeast inh 10 and Calb FLC -12.
For COc1ccc(NC(=O)CNC(=O)c2nn(-c3ccc(OC)cc3OC)c(=O)c3ccccc23)c(OC)c1 the results were T cruzi inh 6, PolyA inh 17, NALP3 yeast inh 9, NALP1 yeast inh 10 and Calb FLC 93*.
COc1ccc(CN2CCN(CCC(C)C)C(CCO)C2)cc1Cn1cncn1 (configuration not stated) was read as L major viab -3, T cruzi inh 7, PolyA inh 7, NALP3 yeast inh 10, NALP1 yeast inh -1 and Calb FLC -11.
COc1cccc(-c2noc(CCC(=O)NCC3CCCO3)n2)c1 (configuration not stated) was read as L major viab -3, T cruzi inh -9, PolyA inh 2, NALP3 yeast inh 7, NALP1 yeast inh 5 and Calb FLC 3.
Screening Cn1c2ccccc2c(=O)c2c(=O)n(Cc3ccccc3)c(-c3ccc(F)cc3)nc21 returned PolyA inh -4, NALP3 yeast inh 8, NALP1 yeast inh -7 and Calb FLC 11.
O=c1[nH]c2cccnc2n1-c1cccc([N+](=O)[O-])c1 was read as T cruzi inh -4, PolyA inh 12, NALP3 yeast inh 9 and Calb FLC 15.
Screening Cc1ccc2[nH]cc(/C=C/c3cc[n+](C)cc3)c2c1 returned T cruzi inh 59*, PolyA inh -13, NALP3 yeast inh 25, NALP1 yeast inh 12 and Calb FLC 3.
Screening COc1cc(NC(=O)c2ccc(=O)[nH]n2)cc(OC)c1OC returned T cruzi inh -1, PolyA inh 18, NALP3 yeast inh 17, NALP1 yeast inh 3 and Calb FLC 2.
For CCC(C)(C)NC(=O)C(c1ccc(OC)cc1)N(Cc1ccccc1)C(=O)CCC(=O)Nc1cc(C)on1 (configuration not stated) the results were T cruzi inh 17, PolyA inh -3, NALP3 yeast inh -3, NALP1 yeast inh 8 and Calb FLC 3.
Screening Cc1sc(NC(=O)CN2CCCC2)nc1-c1ccc2c(c1)CCN2C(=O)c1cccc(F)c1 returned T cruzi inh 24, PolyA inh -15, NALP3 yeast inh 32, NALP1 yeast inh 18 and Calb FLC 21.
`CCc1cc(OCCN(C)C)ccc1Cl` gave L major viab 5, T cruzi inh 19, PolyA inh 9, NALP3 yeast inh 14, NALP1 yeast inh -20 and Calb FLC 11.
Screening CC(=O)Nc1ccc2nc(-c3ccccn3)[nH]c2c1 returned L major viab 7, T cruzi inh -1, PolyA inh 3, NALP3 yeast inh 8, NALP1 yeast inh -8 and Calb FLC -1.
For Cc1cc(N2CCC(C)CC2)nc(NCc2ccccc2)n1 the results were L major viab 86*, T cruzi inh 52, PolyA inh -5, NALP3 yeast inh 8, NALP1 yeast inh 69* and Calb FLC 34.
Screening C=C(C)c1cccc(C(C)(C)NC(=O)Nc2cc(C)ccc2OC)c1 returned L major viab 52*, T cruzi inh 16, PolyA inh 4, NALP3 yeast inh 4, NALP1 yeast inh 18 and Calb FLC -5.
`COc1ccc(C2C(C(=O)c3ccc(C)o3)=C(O)C(=O)N2c2cc(C)on2)cc1OC` (configuration not stated) gave L major viab -4, T cruzi inh -5, PolyA inh -1, NALP3 yeast inh 8, NALP1 yeast inh -3 and Calb FLC -1.
Screening COc1ccccc1CP(=O)(c1ccccc1)c1ccccc1 returned L major viab -1, T cruzi inh -11, PolyA inh 2, NALP3 yeast inh 9, NALP1 yeast inh 17 and Calb FLC -25.
COc1ccc(NC(=O)CCN2CCN(S(=O)(=O)c3ccc(F)cc3)CC2)cc1 was read as T cruzi inh 0, PolyA inh 23, NALP3 yeast inh -5, NALP1 yeast inh 14 and Calb FLC 12.
O=C1CCC/C(=N/Nc2ccc(Cl)cc2)C1 was read as L major viab 99*, T cruzi inh 9, PolyA inh 7, NALP3 yeast inh 16, NALP1 yeast inh -2 and Calb FLC 106*.
Cc1ccc(NC(=O)CN(C)C(=O)CCC(=O)c2cccs2)cc1 was read as L major viab -4, T cruzi inh -10, PolyA inh 12, NALP3 yeast inh -1, NALP1 yeast inh 25 and Calb FLC -6.
Screening O=C(/C=C/c1ccc(F)cc1)NCCC1=CCCCC1 returned L major viab -2, T cruzi inh 28, PolyA inh -9, NALP3 yeast inh 45, NALP1 yeast inh 0 and Calb FLC 51.
For COc1ccc2oc(C(=O)c3ccccc3)c(NC(=O)CN3CCN(C)CC3)c2c1 the results were L major viab 98*, T cruzi inh 28, PolyA inh 4, NALP1 yeast inh 18 and Calb FLC 3.
